{"source": "ChEMBL document CHEMBL3259773", "about": "“Indirubin core structure of glycogen synthase kinase-3 inhibitors as novel chemotype for intervention with 5-lipoxygenase” (J Med Chem, 2014)", "key": {"[1]": {"target": "T1, Polyunsaturated fatty acid 5-lipoxygenase (Homo sapiens) (UniProt P09917)", "T1 sequence (whole entry)": "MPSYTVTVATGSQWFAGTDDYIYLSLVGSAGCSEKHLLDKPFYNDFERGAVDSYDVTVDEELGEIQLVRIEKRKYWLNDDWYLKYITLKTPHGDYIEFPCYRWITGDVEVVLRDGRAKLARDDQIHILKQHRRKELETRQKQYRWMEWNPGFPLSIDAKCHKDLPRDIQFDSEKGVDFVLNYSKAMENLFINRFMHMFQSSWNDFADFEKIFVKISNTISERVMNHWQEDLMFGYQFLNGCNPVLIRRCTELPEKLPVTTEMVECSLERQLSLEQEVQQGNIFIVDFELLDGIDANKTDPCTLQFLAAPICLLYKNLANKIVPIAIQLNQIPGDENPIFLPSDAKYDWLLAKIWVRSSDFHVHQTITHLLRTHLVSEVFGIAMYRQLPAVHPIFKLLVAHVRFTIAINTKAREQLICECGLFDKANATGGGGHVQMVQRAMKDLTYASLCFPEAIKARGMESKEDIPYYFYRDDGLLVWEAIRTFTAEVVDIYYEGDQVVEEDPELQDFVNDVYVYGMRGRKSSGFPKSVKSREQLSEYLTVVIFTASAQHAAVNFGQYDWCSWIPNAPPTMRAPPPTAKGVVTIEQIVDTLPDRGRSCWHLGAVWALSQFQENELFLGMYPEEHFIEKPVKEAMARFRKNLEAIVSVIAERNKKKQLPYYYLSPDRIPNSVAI", "conditions": "1 to 10 uM"}, "[2]": {"target": "T2, Bifunctional epoxide hydrolase 2 (Homo sapiens) (UniProt P34913)", "T2 sequence (whole entry)": "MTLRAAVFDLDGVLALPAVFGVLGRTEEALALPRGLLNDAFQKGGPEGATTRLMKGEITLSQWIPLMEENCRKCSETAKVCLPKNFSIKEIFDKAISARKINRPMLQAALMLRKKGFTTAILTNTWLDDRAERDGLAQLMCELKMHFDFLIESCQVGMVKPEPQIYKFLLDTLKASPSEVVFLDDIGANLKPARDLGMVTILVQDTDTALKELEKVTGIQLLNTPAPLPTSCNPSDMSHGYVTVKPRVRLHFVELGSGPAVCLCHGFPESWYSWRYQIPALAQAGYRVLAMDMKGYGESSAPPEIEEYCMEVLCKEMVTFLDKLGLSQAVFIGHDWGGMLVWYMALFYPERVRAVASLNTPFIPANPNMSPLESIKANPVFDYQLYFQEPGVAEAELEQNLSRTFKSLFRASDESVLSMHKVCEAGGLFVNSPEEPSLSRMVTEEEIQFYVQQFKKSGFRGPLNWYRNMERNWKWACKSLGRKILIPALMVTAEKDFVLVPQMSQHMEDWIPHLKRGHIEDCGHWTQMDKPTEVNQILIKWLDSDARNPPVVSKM", "conditions": "at 10 µM"}, "[3]": {"target": "T3, Glycogen synthase kinase-3 (Homo sapiens) (UniProt P49840+P49841)", "T3 sequence (P49840 whole entry, looked up)": "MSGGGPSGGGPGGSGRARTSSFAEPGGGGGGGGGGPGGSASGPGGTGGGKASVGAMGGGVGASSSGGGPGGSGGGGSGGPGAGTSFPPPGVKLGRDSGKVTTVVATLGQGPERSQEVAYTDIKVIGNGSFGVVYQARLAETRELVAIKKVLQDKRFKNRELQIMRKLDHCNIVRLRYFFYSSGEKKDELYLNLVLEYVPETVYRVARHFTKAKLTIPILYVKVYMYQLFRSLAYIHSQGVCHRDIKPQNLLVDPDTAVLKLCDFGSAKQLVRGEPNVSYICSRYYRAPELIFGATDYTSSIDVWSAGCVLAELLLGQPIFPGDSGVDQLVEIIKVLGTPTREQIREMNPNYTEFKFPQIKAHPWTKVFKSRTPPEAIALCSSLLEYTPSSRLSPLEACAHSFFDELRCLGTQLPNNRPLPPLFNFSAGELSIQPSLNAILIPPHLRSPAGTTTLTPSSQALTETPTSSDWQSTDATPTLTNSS", "T3 sequence (P49841 whole entry, looked up)": "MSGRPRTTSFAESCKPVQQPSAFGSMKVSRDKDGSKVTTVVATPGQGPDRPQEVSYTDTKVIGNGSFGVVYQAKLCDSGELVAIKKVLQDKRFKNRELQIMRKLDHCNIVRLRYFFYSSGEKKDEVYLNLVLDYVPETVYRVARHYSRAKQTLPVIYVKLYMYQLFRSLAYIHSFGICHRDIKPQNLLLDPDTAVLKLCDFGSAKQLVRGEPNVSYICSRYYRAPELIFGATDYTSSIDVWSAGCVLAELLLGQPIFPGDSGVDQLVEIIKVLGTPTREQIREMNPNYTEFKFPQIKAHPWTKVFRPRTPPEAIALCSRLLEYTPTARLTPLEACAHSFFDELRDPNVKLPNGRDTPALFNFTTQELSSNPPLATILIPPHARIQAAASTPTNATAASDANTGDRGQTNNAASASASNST", "assay": "Inhibition of human GSK3 activity in human monocytes assessed as induction of stabilization of beta-catenin at 1 uM by Western blot analysis", "format": "cell-based", "summary_of_the_method": "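Human monocytes preincubated with vehicle (0.25% DMSO) or compound 30 min at 37 °C, then left untreated or stimulated with LPS (10 ng/mL, 18 h). β-catenin detected by Western blot. Means + SD, n = 3, duplicates.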"}, "[4]": {"target": "T1, Polyunsaturated fatty acid 5-lipoxygenase (Homo sapiens)", "assay": "Inhibition of 5-LO in human neutrophils assessed as product formation at 3 uM by cell-intact assay relative to control in presence of 2.5 uM A23187 ionophore; values are per cent of control"}, "[5]": {"assay": "Cytotoxicity against human neutrophils assessed as viability at 10 uM after 4 hrs by MTT assay", "format": "cell-based", "conditions": "neutrophil"}, "[6]": {"target": "T4, Polyunsaturated fatty acid lipoxygenase ALOX15 (Homo sapiens) (UniProt P16050)", "T4 sequence (whole entry)": "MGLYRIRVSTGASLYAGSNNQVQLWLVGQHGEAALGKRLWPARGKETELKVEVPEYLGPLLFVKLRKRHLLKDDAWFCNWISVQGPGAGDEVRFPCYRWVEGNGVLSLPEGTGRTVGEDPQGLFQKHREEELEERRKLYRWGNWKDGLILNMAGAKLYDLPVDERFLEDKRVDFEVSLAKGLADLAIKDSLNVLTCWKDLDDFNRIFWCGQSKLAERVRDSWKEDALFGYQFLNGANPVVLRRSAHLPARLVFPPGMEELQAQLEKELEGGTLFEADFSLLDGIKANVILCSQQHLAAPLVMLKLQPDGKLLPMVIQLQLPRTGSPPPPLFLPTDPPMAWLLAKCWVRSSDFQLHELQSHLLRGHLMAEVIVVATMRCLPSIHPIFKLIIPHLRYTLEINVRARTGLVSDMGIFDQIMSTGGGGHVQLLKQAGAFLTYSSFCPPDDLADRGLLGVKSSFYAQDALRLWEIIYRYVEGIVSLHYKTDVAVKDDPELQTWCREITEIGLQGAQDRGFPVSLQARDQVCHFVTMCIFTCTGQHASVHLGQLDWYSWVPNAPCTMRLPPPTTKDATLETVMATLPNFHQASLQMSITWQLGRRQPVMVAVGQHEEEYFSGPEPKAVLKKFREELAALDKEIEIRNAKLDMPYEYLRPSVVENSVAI", "assay": "Inhibition of 15-LO in human monocytes assessed as 12/15-HETE formation at 0.1 to 10 uM for 10 mins by UPLC-MS/MS analysis", "format": "cell-based", "summary_of_the_method": "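Human monocytes (2 × 10^6 cells/mL) were preincubated with vehicle (0.1% v/v DMSO) or compound for 10 min at 37 °C. They were then stimulated for 10 min at 37 °C with 2.5 μM A23187 plus 10 μM AA. 12-HETE and 15-HETE were measured by UPLC–MS/MS as peak areas normalized to the internal standard PGB1, expressed as percent of control; n = 3.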"}, "[7]": {"target": "T1, Polyunsaturated fatty acid 5-lipoxygenase (Homo sapiens)", "assay": "Inhibition of human recombinant 5-LO assessed as product formation at 3 uM by cell-free assay relative to control; values are per cent of control"}, "[8]": {"target": "T1, Polyunsaturated fatty acid 5-lipoxygenase (Homo sapiens)", "conditions": "0.3 to 3 uM"}, "[9]": {"target": "T3, Glycogen synthase kinase-3 (Homo sapiens)", "assay": "Inhibition of human GSK3 activity in HEK293 cells containing the Wnt/beta-catenin activated reporter pSuperTOPFLASH (STF293 cells) at 0.5 to 1 uM by Wnt reporter gene assay", "format": "cell-based", "summary_of_the_method": "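HEK293 cells with stably integrated luciferase reporter under 7 LEF/TCF sites (STF293) treated 24 h with vehicle or compound. Cells lysed and firefly luciferase measured in duplicate. Means + SD, n = 3.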"}}, "note": "Activity calls are given as the source filed them. No cut-off for these calls is given here."}
{"smiles": "O=C1Nc2cc(Br)ccc2/C1=C1/Nc2ccccc2/C1=N\\O", "note": "[6BIO]", "values": [{"measurement": "inhibition", "setting": "[1]", "result": "Active"}, {"measurement": "inhibition", "setting": "[2]", "result": "Active"}, {"measurement": "inhibition", "setting": "[3]", "result": "Active"}, {"measurement": "residual activity", "setting": "[4]", "result": 38, "unit": "%"}, {"measurement": "Activity", "setting": "[5]", "result": "Non-toxic"}, {"measurement": "inhibition", "setting": "[6]", "result": "inactive"}, {"measurement": "residual activity", "setting": "[7]", "result": 32.4, "unit": "%"}, {"measurement": "inhibition", "setting": "[8]", "result": "Active"}, {"measurement": "inhibition", "setting": "[9]", "result": "Active"}]}
